Laboratory results from ChEMBL document CHEMBL1138746, “Indolebutylamines as selective 5-HT(1A) agonists” (J Med Chem, 2004).

Legend:
[1] = Inhibition of 5-hydroxytryptamine 2A receptor
D(2) dopamine receptor = D(2) dopamine receptor (Rattus norvegicus, UniProt P61169); assay: Displacement of [3H]spiperone from dopamine D2 receptor of rat striatal membranes; format: cell membranes, Membrane
Summary of the method: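 Rat striatal membranes (0.3–1.0 mg protein/mL) were incubated with 0.1 nM [3H]spiperone in Tris-HCl buffer (pH 7.1) containing 120 mmol/L NaCl, 5 mmol/L KCl, 1 mmol/L CaCl2, 1 mmol/L MgCl2 and 0.1% ascorbic acid, at 37 °C for 15 min. Bound ligand was separated by filtration with three ice-cold washes. Nonspecific binding was defined with 1 mmol/L (+)-butaclamol. IC50 (50% inhibition of binding) came from 5–10 concentrations, each in triplicate.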

[2] = target: T1, 5-hydroxytryptamine receptor 1A (Rattus norvegicus, UniProt P19327); assay: Inhibition of 8-OH DPAT bindign to rat hydroxytryptamine 1A receptor in hippocampal membranes
T1 sequence (P19327 whole entry): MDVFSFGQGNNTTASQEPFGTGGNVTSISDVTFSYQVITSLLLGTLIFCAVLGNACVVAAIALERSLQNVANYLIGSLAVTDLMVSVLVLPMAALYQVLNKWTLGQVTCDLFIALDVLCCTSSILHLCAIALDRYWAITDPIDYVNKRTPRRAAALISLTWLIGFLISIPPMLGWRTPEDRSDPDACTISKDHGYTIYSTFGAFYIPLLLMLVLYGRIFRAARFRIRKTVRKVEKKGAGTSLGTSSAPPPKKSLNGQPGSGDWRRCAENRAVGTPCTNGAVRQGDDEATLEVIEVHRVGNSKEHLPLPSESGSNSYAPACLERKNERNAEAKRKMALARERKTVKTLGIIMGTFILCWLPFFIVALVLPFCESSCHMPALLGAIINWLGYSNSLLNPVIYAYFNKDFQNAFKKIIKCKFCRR

[3] = Inhibition of Histamine H1 receptor
[4] = target: T2, Adrenergic receptor alpha-1 (Homo sapiens, UniProt P35348+P25100+P35368); assay: Inhibition of Alpha-1 adrenergic receptor; format: protein assay
T2 sequence (P35348 whole entry): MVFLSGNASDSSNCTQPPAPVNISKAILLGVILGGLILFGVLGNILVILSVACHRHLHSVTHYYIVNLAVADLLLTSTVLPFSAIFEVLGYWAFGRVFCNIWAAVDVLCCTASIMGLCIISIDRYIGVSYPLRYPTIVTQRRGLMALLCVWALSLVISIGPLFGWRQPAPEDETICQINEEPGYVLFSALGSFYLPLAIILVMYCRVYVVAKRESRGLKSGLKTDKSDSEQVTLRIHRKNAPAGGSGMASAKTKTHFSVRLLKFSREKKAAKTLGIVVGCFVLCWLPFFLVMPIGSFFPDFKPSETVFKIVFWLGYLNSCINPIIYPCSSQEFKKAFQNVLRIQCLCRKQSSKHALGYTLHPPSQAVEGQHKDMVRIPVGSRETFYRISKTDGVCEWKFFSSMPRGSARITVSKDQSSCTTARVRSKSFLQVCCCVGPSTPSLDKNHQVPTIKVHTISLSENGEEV
T2 sequence (P25100 whole entry): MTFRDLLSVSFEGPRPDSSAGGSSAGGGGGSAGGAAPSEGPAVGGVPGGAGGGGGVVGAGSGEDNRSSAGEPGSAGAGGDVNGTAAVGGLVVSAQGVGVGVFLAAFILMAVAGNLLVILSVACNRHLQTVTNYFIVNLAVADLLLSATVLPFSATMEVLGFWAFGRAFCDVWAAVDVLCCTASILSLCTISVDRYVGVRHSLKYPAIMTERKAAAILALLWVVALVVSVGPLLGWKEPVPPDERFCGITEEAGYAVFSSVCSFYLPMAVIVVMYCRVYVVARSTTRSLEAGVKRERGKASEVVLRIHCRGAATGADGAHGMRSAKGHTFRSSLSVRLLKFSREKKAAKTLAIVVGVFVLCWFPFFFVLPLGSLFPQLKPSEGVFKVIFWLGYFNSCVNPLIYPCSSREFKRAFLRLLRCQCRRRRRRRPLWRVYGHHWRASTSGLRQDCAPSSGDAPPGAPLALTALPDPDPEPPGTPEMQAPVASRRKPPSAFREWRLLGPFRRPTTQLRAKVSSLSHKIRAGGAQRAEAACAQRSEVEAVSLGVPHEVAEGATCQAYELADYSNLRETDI
T2 sequence (P35368 whole entry): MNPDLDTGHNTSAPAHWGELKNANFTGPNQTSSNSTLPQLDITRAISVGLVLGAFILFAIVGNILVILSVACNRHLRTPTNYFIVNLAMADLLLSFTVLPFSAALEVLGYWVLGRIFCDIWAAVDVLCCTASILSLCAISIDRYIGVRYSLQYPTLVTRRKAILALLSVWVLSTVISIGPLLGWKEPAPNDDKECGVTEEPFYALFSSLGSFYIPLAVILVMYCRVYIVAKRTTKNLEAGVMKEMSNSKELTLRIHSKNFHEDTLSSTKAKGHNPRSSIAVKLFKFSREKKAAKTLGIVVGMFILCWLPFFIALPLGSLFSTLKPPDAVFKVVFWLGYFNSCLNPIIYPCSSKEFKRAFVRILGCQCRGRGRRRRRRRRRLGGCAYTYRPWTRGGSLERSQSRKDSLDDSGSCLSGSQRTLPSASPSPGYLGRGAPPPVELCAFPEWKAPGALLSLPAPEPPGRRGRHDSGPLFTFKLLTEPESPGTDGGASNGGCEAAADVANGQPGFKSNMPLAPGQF

[5] = target: T3, Adrenergic receptor alpha-2 (Homo sapiens, UniProt P08913+P18825+P18089); assay: Inhibition of Alpha-2 adrenergic receptor; format: protein assay
T3 sequence (P08913 whole entry): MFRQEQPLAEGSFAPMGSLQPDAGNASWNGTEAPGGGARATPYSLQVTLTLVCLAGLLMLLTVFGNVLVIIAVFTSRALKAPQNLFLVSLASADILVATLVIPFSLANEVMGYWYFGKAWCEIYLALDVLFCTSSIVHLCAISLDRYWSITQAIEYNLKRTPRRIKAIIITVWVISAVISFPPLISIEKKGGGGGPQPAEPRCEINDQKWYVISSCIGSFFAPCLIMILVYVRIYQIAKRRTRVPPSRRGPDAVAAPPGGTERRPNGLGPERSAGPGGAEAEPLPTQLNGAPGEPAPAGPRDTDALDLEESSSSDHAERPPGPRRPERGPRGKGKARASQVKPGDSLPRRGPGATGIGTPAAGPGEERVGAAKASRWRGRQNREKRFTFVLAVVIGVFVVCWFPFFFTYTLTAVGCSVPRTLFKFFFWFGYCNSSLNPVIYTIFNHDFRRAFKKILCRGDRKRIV
T3 sequence (P18825 whole entry): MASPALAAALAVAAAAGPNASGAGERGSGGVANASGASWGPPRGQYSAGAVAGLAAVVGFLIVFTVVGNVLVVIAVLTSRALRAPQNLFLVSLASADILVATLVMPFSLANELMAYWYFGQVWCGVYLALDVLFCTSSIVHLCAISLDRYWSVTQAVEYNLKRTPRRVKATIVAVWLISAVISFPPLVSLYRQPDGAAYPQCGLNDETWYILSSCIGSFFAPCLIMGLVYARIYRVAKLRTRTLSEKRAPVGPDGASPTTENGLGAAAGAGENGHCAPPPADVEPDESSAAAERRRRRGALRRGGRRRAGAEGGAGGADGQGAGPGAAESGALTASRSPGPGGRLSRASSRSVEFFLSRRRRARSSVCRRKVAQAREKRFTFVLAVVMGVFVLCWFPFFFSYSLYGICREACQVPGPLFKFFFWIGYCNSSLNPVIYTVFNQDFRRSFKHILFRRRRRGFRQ
T3 sequence (P18089 whole entry): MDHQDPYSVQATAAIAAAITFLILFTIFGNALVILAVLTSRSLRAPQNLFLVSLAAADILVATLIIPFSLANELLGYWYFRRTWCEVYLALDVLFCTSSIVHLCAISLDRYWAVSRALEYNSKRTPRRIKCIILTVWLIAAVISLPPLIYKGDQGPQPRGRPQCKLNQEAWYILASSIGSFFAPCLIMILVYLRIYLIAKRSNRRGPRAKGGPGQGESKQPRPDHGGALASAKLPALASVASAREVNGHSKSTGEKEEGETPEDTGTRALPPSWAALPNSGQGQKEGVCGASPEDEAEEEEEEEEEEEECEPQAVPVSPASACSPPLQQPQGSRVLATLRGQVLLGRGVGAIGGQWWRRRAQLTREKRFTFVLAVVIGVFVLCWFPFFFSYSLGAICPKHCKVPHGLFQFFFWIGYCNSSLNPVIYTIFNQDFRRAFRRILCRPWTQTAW

[6] = target: 5-hydroxytryptamine receptor 1A (Homo sapiens) (UniProt P08908); assay: Effective dose against 5-hydroxytryptamine 1A receptor
Sequence of 5-hydroxytryptamine receptor 1A (Homo sapiens) (P08908 whole entry, looked up): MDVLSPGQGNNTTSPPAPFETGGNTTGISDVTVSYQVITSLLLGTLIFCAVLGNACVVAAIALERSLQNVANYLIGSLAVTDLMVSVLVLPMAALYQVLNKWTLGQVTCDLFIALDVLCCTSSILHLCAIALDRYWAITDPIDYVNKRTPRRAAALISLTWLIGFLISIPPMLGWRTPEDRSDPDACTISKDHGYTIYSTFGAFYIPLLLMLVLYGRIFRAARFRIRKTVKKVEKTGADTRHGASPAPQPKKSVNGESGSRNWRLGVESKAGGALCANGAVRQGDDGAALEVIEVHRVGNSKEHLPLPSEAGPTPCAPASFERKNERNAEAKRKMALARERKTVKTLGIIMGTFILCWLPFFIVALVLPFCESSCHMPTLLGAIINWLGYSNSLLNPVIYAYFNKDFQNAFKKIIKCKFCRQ

[7] = Inhibition of 5-hydroxytryptamine 1D receptor
[8] = Inhibition of 5-hydroxytryptamine 2C receptor
[9] = Inhibition of hydroxytryptamine 2C receptor
[10] = target: 5-hydroxytryptamine receptor 1A (Homo sapiens) (UniProt P08908); assay: Effective dose against 5-HT1a receptor

Sequence of D(2) dopamine receptor (P61169 whole entry): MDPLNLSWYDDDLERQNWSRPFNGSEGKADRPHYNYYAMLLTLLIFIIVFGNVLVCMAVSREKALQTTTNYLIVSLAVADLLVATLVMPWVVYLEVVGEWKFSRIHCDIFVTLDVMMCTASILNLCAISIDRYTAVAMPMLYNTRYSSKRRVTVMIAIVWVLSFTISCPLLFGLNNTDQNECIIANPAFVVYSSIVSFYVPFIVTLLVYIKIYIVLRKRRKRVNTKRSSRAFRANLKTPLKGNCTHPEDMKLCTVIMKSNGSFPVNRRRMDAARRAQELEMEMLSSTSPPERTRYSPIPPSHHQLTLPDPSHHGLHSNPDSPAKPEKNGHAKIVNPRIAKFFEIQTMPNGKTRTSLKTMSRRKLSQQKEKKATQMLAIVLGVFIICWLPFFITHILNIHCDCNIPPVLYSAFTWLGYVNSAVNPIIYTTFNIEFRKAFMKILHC

COc1ccc(N2CCN(CCCCc3c[nH]c4ccc(C(N)=O)cc34)CC2)cc1
IC50 [1]: 220 nM | IC50 (D(2) dopamine receptor): 140 nM | IC50 [2]: 0.09 nM | IC50 [3]: 1000 nM | IC50 [4]: 700 nM | IC50 [5]: 2000 nM

NC(=O)c1ccc2[nH]cc(CCCCN3CCN(c4ccc5c(c4)CCCO5)CC3)c2c1
ED50 [6]: 0.07 nM | IC50 (D(2) dopamine receptor): 100 nM | IC50 [2]: 0.5 nM

NC(=O)c1ccc2[nH]cc(CCCCN3CCN(c4ccc5c(c4)OCO5)CC3)c2c1
IC50 [7]: 400 nM | IC50 [1]: 240 nM | IC50 (D(2) dopamine receptor): 22 nM | IC50 [2]: 0.4 nM | IC50 [3]: 19 nM | IC50 [4]: 100 nM | IC50 [8]: 800 nM | IC50 [5]: 900 nM

COc1ccc(N2CCN(CCCCc3c[nH]c4ccc(OC)cc34)CC2)cc1
IC50 [7]: > 10000 nM | IC50 [1]: 750 nM | IC50 (D(2) dopamine receptor): 420 nM | IC50 [9]: 4000 nM | IC50 [3]: 41 nM | IC50 [4]: 1000 nM | IC50 [5]: 7000 nM

NC(=O)c1ccc(N2CCN(CCCCc3c[nH]c4ccc(C(N)=O)cc34)CC2)cc1
ED50 [10]: 4.7 nM | IC50 (D(2) dopamine receptor): > 850 nM
